In the library only some 1.8% were active in any assay of this set; here they are far more common.
SIAE primary – inhibitors of human sialic acid acetylesterase SIAE | Q9HAT2 | SIAE FP-Rh probe binding, fluorescence polarization | inhibition, % at 9.66 µM | 370,000 compounds, 0.69% hits;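 active = inhibition above a cutoff: mean of compounds within the control limits plus 3 SD of those, cut at about 17% in these data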;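 also: 0% = plate median of compound wells and 100% = probe without SIAE protein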
Target sequence (Q9HAT2 whole entry, looked up): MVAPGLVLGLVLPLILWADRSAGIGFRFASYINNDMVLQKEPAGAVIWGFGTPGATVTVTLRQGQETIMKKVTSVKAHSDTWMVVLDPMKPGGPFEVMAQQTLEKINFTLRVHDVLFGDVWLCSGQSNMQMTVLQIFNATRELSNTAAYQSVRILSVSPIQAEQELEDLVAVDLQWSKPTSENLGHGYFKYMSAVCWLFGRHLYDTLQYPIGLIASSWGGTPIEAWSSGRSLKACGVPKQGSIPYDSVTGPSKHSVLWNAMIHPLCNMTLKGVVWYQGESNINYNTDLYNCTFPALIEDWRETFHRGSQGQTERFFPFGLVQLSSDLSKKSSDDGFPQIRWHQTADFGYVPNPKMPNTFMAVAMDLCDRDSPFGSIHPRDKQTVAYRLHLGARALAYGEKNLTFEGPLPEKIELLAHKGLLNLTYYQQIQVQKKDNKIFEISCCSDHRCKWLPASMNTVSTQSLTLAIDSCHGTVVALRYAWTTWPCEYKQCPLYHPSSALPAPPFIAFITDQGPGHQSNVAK
Tn7 DDE FP – inhibitors of Tn7 peptide binding to human fibrin DD(E); P02675; FP displacement of FITC-Tn7 peptide from fibrin DD(E); 0% = median of compound wells per plate; inhibition, % at 8.3 µM; 370,000 compounds, 0.13% hits;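 active = inhibition above the mean of compounds falling within the control limits plus 3 SD of them, cut at about 14% in these data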;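 also: 0% = plate median of compound wells and 100% = 10 µM Aha-Tn7 peptide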
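Assay system: human fibrin DD(E). Input: DD(E) 2 µM final. Medium: Tris buffer with calcium and detergent, pH 7.8. Compound dosing: single point at 8.3 µM. Timing: 10 min plus 3 h, room temperature. Technique: fluorescence polarization of the labelled Tn7 tracer. Read-out: percent inhibition. Replicates: singlicate testing.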
ABHD4 inh – inhibits mouse alpha/beta hydrolase domain 4 | purified mABHD4, FP-Rh probe fluorescence polarization | inhibition, % at 8.92 µM | 370,000 compounds, 0.54% hits | AID 720543;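 active = inhibition exceeding the mean over every tested compound plus 3 SD, cut at about 30% in these data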;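 also: 0% = plate median of compound wells and 100% = S159A mutant with DMSO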
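Assay system: Wild-type mouse ABHD4 protein | Medium: HEPES pH 7.0 buffer, 150 mM NaCl, 0.01% Pluronic F-127 | Incubation: Enzyme–compound pre-incubation 45 min, then probe 60 min, both 25 °C | Technique: Fluorescence polarization with parallel and perpendicular emission, 525/598 nm | Evaluation: % inhibition of FP-Rh probe binding versus controls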
TCR CD3 inh – inhibitors of human TCR-CD3 interaction. inhibition, % at 9.4 µM. TAMRA-labeled TCR probe fluorescence, biochemical. 360,000 compounds, 0.37% hits; in the data active = inhibition above about 19%;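 also: recombinant mutant TCR 2C K166C tagged with TAMRA read by polarization; 0% = receptor in buffer alone and 100% = receptor with positive control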
HTRA1 inh – blocks human HTRA1 serine peptidase | Q92743 | recombinant HTRA1, FP-rhodamine activity-based probe, fluorescence polarization | inhibition, % at 5.96 µM | 340,000 compounds, 0.5% hits; in the data active = inhibition above about 36%;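 also: 0% = enzyme with DMSO and 100% = wells lacking enzyme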
Tn6 DDE FP – inhibitors of Tn6 peptide binding to human fibrin DD(E); Fibrin DD(E) TRITC-Tn6 fluorescence polarization displacement; inhibition, % at 8.3 µM; 370,000 compounds, 0.21% hits; AID 720509;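 active = inhibition above a per-campaign cutoff: mean of compounds within control limits plus 3 SD, cut at about 15% in these data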;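 also: 0% = median of all compound wells on the plate and 100% = blocking peptide control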
mABHD4 conf – confirmation of mouse ABHD4 inhibitors | shares compounds with ABHD4 inh | inhibition, % at 8.92 µM | purified mABHD4, FP-Rh probe fluorescence polarization | 1,800 compounds, 55% hits;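 active = mean inhibition across replicates above the hit cutoff set in the primary screen, cut at about 30% in these data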;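 also: 0% = wild-type ABHD4 with DMSO and 100% = catalytically dead S159A mutant with DMSO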
Numbers without * were called inactive; / = no result given.

SMILES	SIAE primary	Tn7 DDE FP	ABHD4 inh	TCR CD3 inh	HTRA1 inh	Tn6 DDE FP	mABHD4 conf
Cc1ccc(CNc2nc(NCc3ccccc3)nc3ccsc23)c(C)c1	11.2	-4.5	34.9*	-2.3	/	-4.4	47.2*
CCCc1cc(=O)[nH]c(SCC(=O)NC2CCCCC2)n1	2.3	-0.2	93.4*	6.4	7.2	-12.3	-3.4
Cc1ccc(Nc2nc(NCc3ccco3)c3ccccc3n2)cc1	12.3	-7.3	36.1*	4.1	-37.1	-21.0	41.0*
COc1ccc(C(=O)Oc2cc(N)n(S(=O)(=O)c3ccc(C)cc3)n2)cc1	-0.3	2.4	-4.5	4.9	17.5	-1.3	/
CCOC(=O)N1CCC(=NNc2nc3ccccc3s2)CC1	4.2	-0.5	38.4*	-1.0	2.7	-0.3	-3.1
O=C(O)c1cc(N/N=C2/CC(c3ccccc3)Oc3ccccc32)ccc1Cl (stereo not drawn)	6.8	-4.6	32.0*	0.3	4.3	-3.2	72.4*
CCC(C)(C)c1ccc(OCCCC[n+]2ccc(C)cc2)c(C(C)(C)CC)c1	3.1	1.1	33.3*	-6.4	/	-1.3	49.8*
c1cc2c(cc1CNc1ccc(N3CCOCC3)cc1)OCO2	12.1	3.6	29.6*	-0.3	29.8	-1.0	-14.8
O=C(O)[C@H]1CC=C[C@H]2CCN(Cc3ccc(Cl)c(Cl)c3)C(=O)[C@@H]12	-4.6	-3.3	30.2*	0.7	25.6	8.1	21.1
C[C@H]1[C@@H](c2ccccc2)Oc2ccc(Cl)cc2S(=O)(=O)N1Cc1ccc(Cl)cc1	-9.0	-0.8	-3.7	-5.0	/	-4.5	/
N=C1S/C(=C\c2ccc(-c3ccccc3C(=O)O)o2)C(=O)N1c1ccc2c(c1)OCO2	-2.1	5.5	49.0*	-0.5	8.4	-2.2	62.8*
CC[C@@]1(C(=O)OC)N[C@H](CN(C)C(=O)COc2ccccc2)[C@@H]2C(=O)N(C)C(=O)[C@@H]21	-0.7	2.5	0.7	-1.7	7.0	-4.5	/
CC(=O)N1CCC(=NNc2nc3ccccc3s2)CC1	9.3	2.1	32.6*	-5.0	10.1	0.4	14.0
O=C(O)c1cccc(Nc2nc(-c3cc4ccccc4oc3=O)cs2)c1	-31.7	-3.0	30.1*	5.5	1.3	4.8	49.5*
COc1cc(CNCCCN2CCOCC2)ccc1OCC(=O)Nc1cccc(C(F)(F)F)c1	-0.7	-0.1	-1.4	-9.1	-2.7	2.1	/
CCOc1ccccc1C(=O)NCC(=O)OCc1csc(CC(=O)Nc2ccc(C)cc2)n1	-19.4	-1.6	36.3*	10.0	-31.7	4.8	7.3
O=C(O)c1ccc2nc(-c3ccco3)c(-c3ccco3)nc2c1	6.2	4.8	62.6*	-4.5	16.4	-6.5	17.7
CCc1nc2ccc(C(=O)NCCOc3ccc(OC)cc3)cn2c1N(CC)CCOC	3.2	-2.8	-1.7	-5.6	/	4.9	/
CC1=C(C#N)C(=O)OC(C)(C)C1	3.9	10.8	29.9*	7.6	12.7	1.5	9.5
Cc1ccc(S(=O)(=O)N2C[C@H]3C(=O)C[C@@H](c4ccccc4F)N(S(=O)(=O)c4ccc(C)cc4)[C@H]3C[C@H]2c2cccc3ccccc23)cc1	-6.6	1.6	-1.8	6.7	-51.2	-3.5	/
O=C(NC1CC1)c1ccccc1	1.6	3.5	-2.7	-11.2	2.4	1.2	/
Nc1ccc(Br)c2cccnc12	4.4	-5.5	39.9*	5.7	20.4	-0.3	15.9
O=C(N/N=C/c1ccoc1)c1ccccc1	3.4	3.6	-5.2	0.9	-3.0	-6.5	/
F[B-](F)(F)c1cnc2ccccc2c1	-1.8	3.2	31.1*	0.1	7.4	10.2	23.0
CCOC(=O)N1CCN(C(=O)C(NC(=O)c2ccc(C(C)(C)C)cc2)C(C)C)CC1 (stereo not drawn)	-2.5	-1.9	1.6	8.9	9.7	4.2	/
SMILES	SIAE primary	Tn7 DDE FP	ABHD4 inh	TCR CD3 inh	HTRA1 inh	Tn6 DDE FP	mABHD4 conf
Cc1ccc2sc(NNC(=O)c3cc(-c4cccs4)nc4ccccc34)nc2c1C	-2.3	-3.0	8.5	-5.0	/	-7.0	/
COCc1cc(N2CCN(C(=O)OC(C)(C)C)C[C@H]2C)ccc1N1CC[C@H](O)C1	11.5	1.3	37.5*	3.5	/	9.3	9.4
CCOC(=O)c1c(CSc2ccc(C)cc2)n(C)c2cc(Br)c(O)c(CN(C)C)c12	6.2	-1.0	40.4*	0.3	-2.5	-2.9	22.8
O=C1C[C@@H](O)[C@H](O)c2cccc(O)c21	-6.0	-1.6	34.7*	/	/	1.5	19.1
Cc1ncc(C[n+]2ccc(C)c(C)c2)c(N)n1	12.3	-2.7	0.7	5.1	-9.5	6.3	/
Cc1ccc(-c2cc(NC(=O)Cc3c(C)[nH]c4ccccc34)ccc2Nc2cccnc2)cc1	8.1	-0.3	32.3*	-1.9	/	6.2	37.1*
c1ccc(CSc2nnc(-c3cccnc3)o2)cc1	3.6	1.7	-4.5	1.9	-0.3	2.3	/
COCc1cc(N2CCN(C(=O)OC(C)(C)C)C[C@@H]2C)ccc1N1CC[C@H](O)C1	8.8	5.5	34.8*	5.9	/	-0.1	14.5
CN1CCCN(S(=O)(=O)c2ccc3c(c2)n(C)c(=O)c(=O)n3C)CC1	1.8	-2.1	0.1	/	/	-1.7	/
COc1ccc(C(=O)C2(C(=O)NCc3ccccc3)CC(c3ccccc3C(F)(F)F)=NO2)cc1 (stereo not drawn)	-3.1	7.1	-8.6	/	/	-2.8	/
CCCCNC(=O)c1sc(=S)n2c1[nH]c(=O)c1ccc(C(=O)NCCc3ccc(OC)c(OC)c3)cc12	/	/	/	/	3.0	/	/
COc1ccc(Cl)cc1NC(=O)C[n+]1cccc(C)c1	11.2	4.6	4.9	2.3	-1.7	2.1	/
CC(C)(C)C(=O)c1cn(CC(=O)O)c2ccccc12	-0.7	-8.6	2.6	2.1	-0.8	1.0	/
Cc1ccc(/C=C2\SC(=S)N(C3CCS(=O)(=O)C3)C2=O)o1 (stereo not drawn)	4.6	-1.0	34.3*	0.0	14.0	-0.5	-6.5
CCCCCCC(=O)Nc1nc(C)c(-c2csc(Nc3cc(OC)ccc3OC)n2)s1	10.9	-4.0	33.8*	6.5	16.3	-11.2	48.6*
O=Cc1cc2ccccc2nc1SCc1ccc(Cl)c(Cl)c1	-6.8	-12.6	-1.3	4.0	-0.1	-0.1	/
COc1ccccc1OCCNC(=O)c1ccc2c(c1)OCCO2	3.5	-0.8	30.7*	-1.6	2.3	-6.2	-2.1
O=C(O)c1cc(NN=Nc2ccc(Br)cc2)cc([N+](=O)[O-])c1	-7.1	10.5	67.7*	5.1	-5.1	4.5	67.2*
Nc1cccc(-c2c[nH]c3ncc(-c4cccnc4)cc23)c1	/	/	/	/	-3.1	/	/
CSc1ccc(CN2CCC(C)(Oc3cccc(Cl)c3)C2)cc1 (stereo not drawn)	5.3	2.3	-3.1	-5.2	/	5.6	/
